According to ChEMBL document CHEMBL1155326, “Design, synthesis and evaluation of 4,5-di-substituted acridone ligands with high G-quadruplex affinity and selectivity, together with low toxicity to normal cells” (Bioorg Med Chem Lett, 2009):
The source made the active and inactive calls. No cut-off for these calls is given here.

Assays:
IMR-90 (Homo sapiens) = experiment: Cytotoxicity against human IMR90 cell after 72 hrs by SRB assay; details: IMR-90, 72 h
A549 [1] = experiment: Cytotoxicity against human A549 cell after 72 hrs by SRB assay; assay type: functional, cell-based; details: A549, 72 h
Nucleic Acid [2] = experiment: Binding affinity to human telomeric G4 DNA of sequence 5'-FAM-d(GGG[TTAGGG]3)-TAMRA-3' assessed as change in melting temperature by FRET DNA melting assay; assay type: nucleic-acid assay
Nucleic Acid [3] = experiment: Binding affinity to human Duplex DNA of sequence 5'-FAM-dTATAGCTATA-HEG-TATAGCTATA-TAMRA-3' assessed as change in melting temperature by FRET DNA melting assay; assay type: nucleic-acid assay
Nucleic Acid [4] = experiment: Telomere shortening in DNA assessed by measuring telomere length after 6 weeks; assay type: nucleic-acid assay
MCF7 [5] = experiment: Cytotoxic activity in human MCF7 cell assessed by number of scenescence cell at 15 uM after 4 weeks; assay type: functional
In short: (§1)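 Long-term MCF7 or A549 cultures were dosed at the start and then re-dosed three times weekly. At each re-dose the medium was discarded, cells were PBS-washed, and fresh medium plus compound was added. For staining, 1 × 10^5 cells per well were plated in medium with compound. After 24 h they were stained for senescence-associated β-galactosidase, and blue cells were counted by microscopy.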

MCF7 [6] = experiment: Cytotoxic activity in human MCF7 cell assessed by number of scenescence cell at 5 uM after 5 weeks; assay type: functional
In short: as §1

MCF7 [7] = experiment: Cytotoxic activity in human MCF7 cell assessed by number of scenescence cell at 15 uM after 5 weeks; assay type: functional
In short: as §1

[8] = biological target: Telomerase reverse transcriptase (Homo sapiens) (UniProt O14746); experiment: Inhibition of Telomerase by TRAP-LIG assay
MCF7 [9] = experiment: Cytotoxic activity in human MCF7 cell assessed by number of scenescence cell at 5 uM after 4 weeks; assay type: functional
In short: as §1

[10] = Cytotoxicity against human IMR90 cell after 72 hrs by SRB assay; assay type: cell-based; details: IMR-90, 72 h
MCF7 [11] = experiment: Cytotoxicity against human MCF7 cell after 72 hrs by SRB assay; assay type: functional, cell-based; details: MCF7, 72 h
MCF7 (Homo sapiens) [12] = experiment: Cytotoxicity against human MCF7 cell after 72 hrs by SRB assay; details: MCF7, 72 h
A549 [13] = experiment: Cytotoxic activity in human A549 cell assessed by number of scenescence cell at 35 uM after 5 weeks; assay type: functional
In short: as §1

MCF7 [14] = experiment: Cytotoxic activity in human MCF7 cell assessed as number of scenescence cell at 10 uM after 1 week; assay type: functional
In short: as §1

MCF7 [15] = experiment: Cytotoxicity against human MCF7 by SRB assay; assay type: functional, cell-based
A549 [16] = experiment: Cytotoxic activity in human A549 cell assessed by number of scenescence cell at 25 uM after 1 week; assay type: functional
In short: as §1

A549 [17] = experiment: Cytotoxic activity in human A549 cell assessed by number of scenescence cell at 25 uM after 3 weeks; assay type: functional
In short: as §1

MCF7 (Homo sapiens) [18] = experiment: Cytotoxicity against human MCF7 at 10 uM by assessed as population doublings SRB assay
A549 [19] = experiment: Cytotoxic activity in human A549 cell assessed by number of scenescence cell at 25 uM after 4 weeks; assay type: functional
In short: as §1

A549 [20] = experiment: Cytotoxic activity in human A549 cell assessed by number of scenescence cell at 10 uM after 1 weeks; assay type: functional
In short: as §1

MCF7 [21] = experiment: Cytotoxic activity in human MCF7 cell assessed by number of scenescence cell at 25 uM after 3 weeks; assay type: functional
In short: as §1

MCF7 [22] = experiment: Cytotoxic activity in human MCF7 cell assessed by number of scenescence cell at 25 uM after 1 week; assay type: functional
In short: as §1

A549 [23] = experiment: Cytotoxic activity in human A549 cell assessed by number of scenescence cell at 35 uM after 4 weeks; assay type: functional
In short: as §1

A549 [24] = experiment: Cytotoxic activity in human A549 cell assessed by number of scenescence cell at 25 uM after 5 weeks; assay type: functional
In short: as §1

A549 [25] = experiment: Cytotoxic activity in human A549 cell assessed by number of scenescence cell at 10 uM after 4 weeks; assay type: functional
In short: as §1

MCF7 [26] = experiment: Cytotoxic activity in human MCF7 cell assessed by number of scenescence cell at 35 uM after 1 week; assay type: functional
In short: as §1

A549 [27] = experiment: Cytotoxic activity in human A549 cell assessed by number of scenescence cell at 35 uM after 1 week; assay type: functional
In short: as §1

MCF7 [28] = experiment: Cytotoxic activity in human MCF7 cell assessed as number of scenescence cell at 10 uM after 3 weeks; assay type: functional
In short: as §1

MCF7 [29] = experiment: Cytotoxic activity in human MCF7 cell assessed as number of scenescence cell at 10 uM after 4 weeks; assay type: functional
In short: as §1

MCF7 [30] = experiment: Cytotoxic activity in human MCF7 cell assessed as number of scenescence cell at 10 uM after 5 weeks; assay type: functional
In short: as §1

A549 [31] = experiment: Cytotoxic activity in human A549 cell assessed by number of scenescence cell at 35 uM after 3 weeks; assay type: functional
In short: as §1

A549 [32] = experiment: Cytotoxic activity in human A549 cell assessed by number of scenescence cell at 10 uM after 3 weeks; assay type: functional
In short: as §1

A549 [33] = experiment: Cytotoxic activity in human A549 cell assessed by number of scenescence cell at 10 uM after 5 weeks; assay type: functional
In short: as §1

Telomerase reverse transcriptase (Homo sapiens), sequence (O14746 whole entry): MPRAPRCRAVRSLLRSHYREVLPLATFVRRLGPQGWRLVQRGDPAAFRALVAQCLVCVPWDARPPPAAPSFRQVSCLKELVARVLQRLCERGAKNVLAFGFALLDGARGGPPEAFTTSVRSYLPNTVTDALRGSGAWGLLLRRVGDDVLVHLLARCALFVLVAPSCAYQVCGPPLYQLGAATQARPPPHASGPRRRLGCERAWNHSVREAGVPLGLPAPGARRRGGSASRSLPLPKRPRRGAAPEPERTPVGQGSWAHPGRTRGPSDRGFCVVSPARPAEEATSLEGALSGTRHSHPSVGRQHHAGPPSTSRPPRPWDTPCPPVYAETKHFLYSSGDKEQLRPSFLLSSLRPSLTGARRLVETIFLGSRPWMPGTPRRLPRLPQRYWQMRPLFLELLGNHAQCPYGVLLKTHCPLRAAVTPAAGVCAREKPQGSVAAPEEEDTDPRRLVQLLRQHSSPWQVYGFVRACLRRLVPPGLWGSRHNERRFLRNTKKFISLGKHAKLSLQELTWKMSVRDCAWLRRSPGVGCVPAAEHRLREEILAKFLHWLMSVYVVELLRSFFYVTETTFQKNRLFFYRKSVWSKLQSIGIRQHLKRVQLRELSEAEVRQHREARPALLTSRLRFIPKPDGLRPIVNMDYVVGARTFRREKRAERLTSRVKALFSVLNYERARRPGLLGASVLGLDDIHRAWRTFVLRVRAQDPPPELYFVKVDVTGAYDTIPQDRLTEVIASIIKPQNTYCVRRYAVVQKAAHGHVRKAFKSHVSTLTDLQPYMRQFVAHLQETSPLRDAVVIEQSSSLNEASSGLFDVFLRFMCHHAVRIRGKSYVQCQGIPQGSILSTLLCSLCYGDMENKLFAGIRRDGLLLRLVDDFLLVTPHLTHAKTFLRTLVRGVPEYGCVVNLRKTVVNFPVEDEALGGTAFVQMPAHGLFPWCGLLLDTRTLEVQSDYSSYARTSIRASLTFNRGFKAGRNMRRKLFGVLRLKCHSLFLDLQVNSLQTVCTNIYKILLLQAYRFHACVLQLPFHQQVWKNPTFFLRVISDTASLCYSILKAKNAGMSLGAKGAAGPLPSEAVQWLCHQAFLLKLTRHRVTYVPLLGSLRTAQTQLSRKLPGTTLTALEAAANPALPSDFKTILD

## Cn1cc(NC(=O)c2cccc3c(=O)c4cccc(C(=O)Nc5cc(C(=O)NCCCN6CCCC6)n(C)c5)c4[nH]c23)cc1C(=O)NCCCN1CCCC1
IMR-90 (Homo sapiens)
  IC50: > 100 µM
A549 [1]
  IC50: 21 µM
Nucleic Acid [2]
  ΔTm: 15 °C
Nucleic Acid [3]
  ΔTm: 0 °C

## CN(C)CCC(=O)Nc1ccc(NC(=O)c2cccc3c(=O)c4cccc(C(=O)Nc5ccc(NC(=O)CCN(C)C)cc5)c4[nH]c23)cc1
Nucleic Acid [4]
  Activity: inactive
MCF7 [5]
  Activity: 0%
IMR-90 (Homo sapiens)
  IC50: > 100 µM
MCF7 [6]
  Activity: 2%
A549 [1]
  IC50: 15 µM
MCF7 [7]
  Activity: 5%
[8]
  Activity: inactive
Nucleic Acid [2]
  ΔTm: 32 °C
MCF7 [9]
  Activity: 2%
Nucleic Acid [3]
  ΔTm: 2.5 °C

## O=C(CCCN1CCCC1)Nc1ccc(NC(=O)c2cccc3c(=O)c4cccc(C(=O)Nc5ccc(NC(=O)CCCN6CCCC6)cc5)c4[nH]c23)cc1
IMR-90 (Homo sapiens)
  IC50: > 100 µM
A549 [1]
  IC50: 8 µM
Nucleic Acid [2]
  ΔTm: 15 °C
Nucleic Acid [3]
  ΔTm: 0 °C

## O=C(CCN1CCCCC1)Nc1ccc(NC(=O)c2cccc3c(=O)c4cccc(C(=O)Nc5ccc(NC(=O)CCN6CCCCC6)cc5)c4[nH]c23)cc1
IMR-90 (Homo sapiens)
  IC50: > 100 µM
A549 [1]
  IC50: > 100 µM
Nucleic Acid [2]
  ΔTm: 31 °C
Nucleic Acid [3]
  ΔTm: 1.5 °C

## O=C(CCCCN1CCCC1)Nc1ccc(NC(=O)c2cccc3c(=O)c4cccc(C(=O)Nc5ccc(NC(=O)CCCCN6CCCC6)cc5)c4[nH]c23)cc1
[10]
  IC50: 2 µM
MCF7 [11]
  IC50: > 100 µM
A549 [1]
  IC50: 43 µM
Nucleic Acid [2]
  ΔTm: 22.5 °C
Nucleic Acid [3]
  ΔTm: 0.75 °C

## O=C(CCNC1CCCCC1)Nc1ccc(NC(=O)c2cccc3c(=O)c4cccc(C(=O)Nc5ccc(NC(=O)CCNC6CCCCC6)cc5)c4[nH]c23)cc1
IMR-90 (Homo sapiens)
  IC50: > 100 µM
A549 [1]
  IC50: 31 µM
Nucleic Acid [2]
  ΔTm: 24.5 °C
Nucleic Acid [3]
  ΔTm: 0 °C

## O=C(CCN1CCCC1)Nc1ccc(NC(=O)c2cccc3c(=O)c4ccccc4[nH]c23)cc1
IMR-90 (Homo sapiens)
  IC50: 7.5 µM
A549 [1]
  IC50: 16 µM
Nucleic Acid [2]
  ΔTm: 11 °C
MCF7 (Homo sapiens) [12]
  IC50: 9 µM
Nucleic Acid [3]
  ΔTm: 0.5 °C

## O=C(CN1CCCC1)Nc1ccc(NC(=O)c2cccc3c(=O)c4cccc(C(=O)Nc5ccc(NC(=O)CN6CCCC6)cc5)c4[nH]c23)cc1
IMR-90 (Homo sapiens)
  IC50: > 100 µM
A549 [1]
  IC50: > 100 µM
Nucleic Acid [2]
  ΔTm: 25.5 °C
Nucleic Acid [3]
  ΔTm: 0.5 °C

## CN1CCN(CCCNc2ccc(NC(=O)c3cccc4c(=O)c5cccc(C(=O)Nc6ccc(NCCCN7CCN(C)CC7)cc6)c5[nH]c34)cc2)CC1
IMR-90 (Homo sapiens)
  IC50: > 100 µM
A549 [1]
  IC50: > 100 µM
Nucleic Acid [2]
  ΔTm: 28 °C
Nucleic Acid [3]
  ΔTm: 1.5 °C

## O=C(CCN1CCCC1)Nc1cccc(NC(=O)c2cccc3c(=O)c4cccc(C(=O)Nc5cccc(NC(=O)CCN6CCCC6)c5)c4[nH]c23)c1
A549 [13]
  Activity: 0%
MCF7 [14]
  Activity: 2%
MCF7 [15]
  IC50: 84 µM
Nucleic Acid [4]
  Activity: inactive
A549 [16]
  Activity: 9%
A549 [17]
  Activity: 21%
MCF7 (Homo sapiens) [18]
  Activity: 17.5
A549 [19]
  Activity: 0%
A549 [20]
  Activity: 0%
MCF7 [21]
  Activity: 25%
MCF7 [22]
  Activity: 3%
IMR-90 (Homo sapiens)
  IC50: > 100 µM
A549 [23]
  Activity: 0%
A549 [1]
  IC50: > 100 µM
[8]
  Activity: inactive
Nucleic Acid [2]
  ΔTm: 29 °C
A549 [24]
  Activity: 0%
A549 [25]
  Activity: 0%
MCF7 [26]
  Activity: 12%
A549 [27]
  Activity: 8%
MCF7 [28]
  Activity: 3%
MCF7 [29]
  Activity: 0%
MCF7 [30]
  Activity: 1%
A549 [31]
  Activity: 30%
Nucleic Acid [3]
  ΔTm: 3 °C
A549 [32]
  Activity: 12%
A549 [33]
  Activity: 0%

## O=C(CCN1CCCC1)Nc1ccc(NC(=O)c2cccc3c(=O)c4cccc(C(=O)Nc5ccc(NC(=O)CCN6CCCC6)cc5)c4[nH]c23)cc1
IMR-90 (Homo sapiens)
  IC50: > 100 µM
A549 [1]
  IC50: 16 µM
Nucleic Acid [2]
  ΔTm: 34 °C
Nucleic Acid [3]
  ΔTm: 2.5 °C

## O=C(CCC(=O)N1CCCC1)Nc1ccc(NC(=O)c2cccc3c(=O)c4cccc(C(=O)Nc5ccc(NC(=O)CCC(=O)N6CCCC6)cc5)c4[nH]c23)cc1
IMR-90 (Homo sapiens)
  IC50: > 100 µM
A549 [1]
  IC50: 27 µM
Nucleic Acid [2]
  ΔTm: 0 °C
Nucleic Acid [3]
  ΔTm: 0 °C

## O=C(CCn1ccnc1)Nc1ccc(NC(=O)c2cccc3c(=O)c4cccc(C(=O)Nc5ccc(NC(=O)CCn6ccnc6)cc5)c4[nH]c23)cc1
IMR-90 (Homo sapiens)
  IC50: > 100 µM
A549 [1]
  IC50: 19 µM
Nucleic Acid [2]
  ΔTm: 15 °C
Nucleic Acid [3]
  ΔTm: 0.5 °C

## O=C(CCN1CCOCC1)Nc1ccc(NC(=O)c2cccc3c(=O)c4cccc(C(=O)Nc5ccc(NC(=O)CCN6CCOCC6)cc5)c4[nH]c23)cc1
IMR-90 (Homo sapiens)
  IC50: > 100 µM
A549 [1]
  IC50: > 100 µM
Nucleic Acid [2]
  ΔTm: 19 °C
MCF7 (Homo sapiens) [12]
  IC50: > 100 µM
Nucleic Acid [3]
  ΔTm: 0 °C

## CN(C)CCCNC(=O)c1cccc2c(=O)c3cccc(C(=O)NCCCN(C)C)c3[nH]c12
IMR-90 (Homo sapiens)
  IC50: > 100 µM
A549 [1]
  IC50: 62 µM
Nucleic Acid [2]
  ΔTm: 7 °C
Nucleic Acid [3]
  ΔTm: 1 °C

## O=C(Nc1ccc(NCCCN2CCOCC2)cc1)c1cccc2c(=O)c3cccc(C(=O)Nc4ccc(NCCCN5CCOCC5)cc4)c3[nH]c12
IMR-90 (Homo sapiens)
  IC50: > 100 µM
A549 [1]
  IC50: > 100 µM
Nucleic Acid [2]
  ΔTm: 20 °C
MCF7 (Homo sapiens) [12]
  IC50: > 100 µM
Nucleic Acid [3]
  ΔTm: 0 °C

## CN1CCN(CCC(=O)Nc2ccc(NC(=O)c3cccc4c(=O)c5cccc(C(=O)Nc6ccc(NC(=O)CCN7CCN(C)CC7)cc6)c5[nH]c34)cc2)CC1
IMR-90 (Homo sapiens)
  IC50: > 100 µM
A549 [1]
  IC50: > 100 µM
Nucleic Acid [2]
  ΔTm: 31 °C
Nucleic Acid [3]
  ΔTm: 1.5 °C

## CN(C)CCCNc1ccc(NC(=O)c2cccc3c(=O)c4cccc(C(=O)Nc5ccc(NCCCN(C)C)cc5)c4[nH]c23)cc1
IMR-90 (Homo sapiens)
  IC50: > 100 µM
A549 [1]
  IC50: > 100 µM
Nucleic Acid [2]
  ΔTm: 31 °C
Nucleic Acid [3]
  ΔTm: 2.5 °C

## O=C(Nc1ccc(NCCCN2CCCC2)cc1)c1cccc2c(=O)c3cccc(C(=O)Nc4ccc(NCCCN5CCCC5)cc4)c3[nH]c12
IMR-90 (Homo sapiens)
  IC50: > 100 µM
A549 [1]
  IC50: 66 µM
Nucleic Acid [2]
  ΔTm: 33 °C
Nucleic Acid [3]
  ΔTm: 2.5 °C
